Compound activity deposited in PubChem BioAssay by several laboratories.
KCNQ1 act: potentiates or activates the human KCNQ1 potassium channel; CHO-K1 KCNQ1, thallium flux FluxOR fluorescence; stronger effect = higher value; P51787; B-score at 10 µM; AID 2648; hit rate 0.35% among 310,000;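 active = fluorescence ratio B-score, a plate-corrected score, at least three library SD, with initial intensity B-score within 5 SD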
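Test system: CHO-K1 cells stably expressing KCNQ1 / Medium: assay buffer / Also added: depolarizing K+/Tl+ stimulus, K2SO4 and Tl2SO4 each 12.5 mM in 5x stock / Incubation: 90 min dye loading and 20 min compound exposure, both at room temperature / Signal: thallium influx via FluxOR fluorescence, kinetic imaging / Evaluation: B score of baseline-normalized fluorescence ratio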
KCNK3 block: human KCNK3 channel inhibition, primary screen; CHO-KCNK3 thallium flux, FluxOR fluorescence; stronger effect = lower value; B-score at 10 µM; hit rate 0.84% among 340,000; O14649;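 active = B-score under library mean minus 4 SD, starting fluorescence ratio at most library mean plus 5 SD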;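 also: more negative B-score means stronger inhibition of thallium flux through KCNK3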
KCNK9 inh: human KCNK9 channel inhibition; HEK293 KCNK9, FluxOR thallium flux fluorescence; stronger effect = lower value; Q9NPC2; AID 488922; B-score at 10 µM; hit rate 1.2% among 310,000;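 active = ratio B-score over 3 SD below the library mean, with starting fluorescence within 5 SD of its mean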;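 also: negative B-score means less thallium flux so channel inhibition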
KCNQ1 block: human KCNQ1 channel inhibition; B-score at 10 µM; CHO-K1 KCNQ1, FluxOR thallium flux fluorescence; stronger effect = higher value; hit rate 1.3% among 310,000; P51787; AID 2642;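 active = compounds whose thallium flux B-score, printed positive for inhibition, exceeds three library SD while starting fluorescence stays within three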;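 also: channel opened by potassium depolarization with thallium stimulus after 20 min compound exposure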
KCC2 mod: KCC2 (human) Cl- transport modulation. Q9H2X9. KCC2 cells, thallium flux FluoZin-2 fluorescence. B-score of Tl+ flux slope (higher = more flux/activation; lower = inhibition) at 10 µM. hit rate 2.2% among 190,000. AID 1456;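 active = thallium flux slope and its plate-corrected score both differing from the plate sample mean at a set confidence after two filtering rounds, in either direction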;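 also: slope of fluorescence scaled to starting intensity during 10 to 20 s after thallium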
Target sequence (Q9H2X9 whole entry, looked up): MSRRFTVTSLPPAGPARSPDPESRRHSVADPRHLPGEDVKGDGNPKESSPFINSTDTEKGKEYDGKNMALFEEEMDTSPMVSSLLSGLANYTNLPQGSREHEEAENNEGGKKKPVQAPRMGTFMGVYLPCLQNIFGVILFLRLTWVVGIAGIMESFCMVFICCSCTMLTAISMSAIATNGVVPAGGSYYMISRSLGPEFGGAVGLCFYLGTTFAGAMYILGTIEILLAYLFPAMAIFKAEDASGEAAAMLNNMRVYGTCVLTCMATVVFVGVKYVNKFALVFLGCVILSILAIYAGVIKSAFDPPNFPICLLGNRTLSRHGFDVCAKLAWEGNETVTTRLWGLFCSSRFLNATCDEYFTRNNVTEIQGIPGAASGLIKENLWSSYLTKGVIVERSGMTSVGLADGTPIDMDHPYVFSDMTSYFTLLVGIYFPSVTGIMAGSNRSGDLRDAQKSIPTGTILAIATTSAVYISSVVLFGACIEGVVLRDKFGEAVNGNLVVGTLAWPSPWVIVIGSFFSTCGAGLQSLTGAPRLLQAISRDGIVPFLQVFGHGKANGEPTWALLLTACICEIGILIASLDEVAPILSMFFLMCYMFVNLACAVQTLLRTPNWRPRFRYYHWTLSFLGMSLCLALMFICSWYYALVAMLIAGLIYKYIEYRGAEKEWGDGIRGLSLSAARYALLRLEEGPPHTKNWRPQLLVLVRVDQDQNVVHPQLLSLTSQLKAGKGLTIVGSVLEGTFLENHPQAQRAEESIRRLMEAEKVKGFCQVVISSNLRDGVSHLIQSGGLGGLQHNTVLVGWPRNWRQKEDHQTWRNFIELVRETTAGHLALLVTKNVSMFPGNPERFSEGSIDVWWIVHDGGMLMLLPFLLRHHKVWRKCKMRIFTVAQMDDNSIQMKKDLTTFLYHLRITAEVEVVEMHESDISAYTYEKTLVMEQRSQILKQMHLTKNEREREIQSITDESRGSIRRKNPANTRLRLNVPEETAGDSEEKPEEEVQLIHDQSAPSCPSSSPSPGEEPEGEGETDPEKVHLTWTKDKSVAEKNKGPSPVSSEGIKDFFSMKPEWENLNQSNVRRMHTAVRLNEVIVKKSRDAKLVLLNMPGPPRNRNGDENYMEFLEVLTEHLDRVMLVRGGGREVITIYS
hERG protect: shields human hERG channel from block by proarrhythmic agents | Q12809 | CHO-hERG, FluxOR thallium flux, dofetilide IC70 present | activation (rescue from dofetilide block), less the hit threshold, % at 10 µM | hit rate 0.51% among 310,000;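 active = activation above the mean of controls blocked by dofetilide plus 5 SD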;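 also: thallium influx through hERG after potassium depolarization seen as dye fluorescence rise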
KCC2 secondary: confirmation of human KCC2 transport modulators; hit rate 15% among 3,700; HEK293-KCC2, thallium flux, FluoZin2 fluorescence; stronger effect = higher value; normalised thallium flux (F/F0 slope) at 10 µM; shares compounds with KCC2 mod;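 active = thallium flux slope above the same plate's solvent-only control mean plus 3 SD; inconclusive = the two replicate wells disagree; inactive = no significant difference from solvent-only control wells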
KCC2 bumet counter: thallium flux despite bumetanide block in KCC2 cells, secondary assay 3; hit rate 49% among 3,700; HEK293-KCC2 + bumetanide/ouabain, thallium flux FluoZin2; stronger effect = higher value; shares compounds with KCC2 mod; normalized thallium flux at 10 µM;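 active = thallium entry rate above the same plate's blocked-transporter control wells by more than 3 SD; inconclusive = the two repeat wells disagree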;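 also: raw slope of fluorescence over initial fluorescence between 10 and 20 s after thallium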
KCC2 sec2: KCC2 (human) modulation, second secondary assay. HEK293-KCC2, thallium flux FluoZin2 fluorescence; actives lie on both sides; F/F0 rise rate, 10–20 s post-thallium. hit rate 23% among 3,700. normalized thallium flux at 10 µM. shares compounds with KCC2 mod;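 active = thallium flux slope more than 3 SD above or below the plate's solvent-only control mean, mostly below; inconclusive = the two repeat wells disagreed; inactive = no significant shift from solvent-only controls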
HEK293 Tl flux: counter-screen for KCC2 modulators: effect in parental HEK293 cells | shares compounds with KCC2 mod | thallium flux FluoZin2, ouabain; baseline-ratio fluorescence slope, 10–20 s after thallium | thallium flux rate (normalised fluorescence) at 10 µM | hit rate 46% among 3,700;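 active = thallium flux rate significantly above the same plate's solvent-only control wells, beyond their mean plus 3 SD; inconclusive = the two replicate wells gave conflicting results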
KCC2 retest ouab: modulates human KCC2 on retest with ouabain; shares compounds with KCC2 mod; HEK293-KCC2, thallium flux FluoZin2 fluorescence; bidirectional: low = inhibitor, high = activator; raw Tl+ flux slope (below DMSO = inhibition, above = activation) at 10 µM; hit rate 48% among 3,700;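 active = thallium flux slope beyond 3 SD from same-plate DMSO control mean in most replicates, usually higher, sometimes lower; inconclusive = repeat tests gave conflicting results; inactive = no significant difference from controls in most replicates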;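 also: slope of initial-normalized fluorescence between seconds 10 and 20 after thallium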
HEK293 Tl flux2: counter-screen for KCC2 modulators: effect in parental HEK293 cells; shares compounds with KCC2 mod; thallium flux FluoZin-2 fluorescence slope; thallium flux slope at 10 µM; hit rate 33% among 3,700; AID 1718;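 active = thallium flux slope above the same plate's solvent-control mean plus 3 SD in both duplicate wells; inconclusive = duplicate wells that disagreed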;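 also: run without ouabain in cells lacking the KCC2 cotransporter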
Hits are given with their value; 0 = inactive; ? = inconclusive; - = no result shown. Hits are enriched below; roughly 4.1% of the tested compounds scored in any of these assays.

SMILES	KCNQ1 act	KCNK3 block	KCNK9 inh	KCNQ1 block	KCC2 mod	hERG protect	KCC2 secondary	KCC2 bumet counter	KCC2 sec2	HEK293 Tl flux	KCC2 retest ouab	HEK293 Tl flux2
CCNC(=S)N=Nc1c(O)n(Cc2ccc(Cl)cc2)c2ccccc12	18	0	0	0	13.9	0	0.0116	0.0711	0	0.0305	0.0406	0.0113
Cc1nnc(NC(=O)c2cccc(S(=O)(=O)N3CC(c4ccccc4)CC3=O)c2)s1 (stereo not given)	0	0	0	0	0	0	-	-	-	-	-	-
CCN(CC)S(=O)(=O)c1ccc(N2CCOCC2)c(NC(=O)C(=O)c2c(-c3ccccc3)cc3ccccn23)c1	0	0	0	0	0	0	-	-	-	-	-	-
CCOc1ccc(S(=O)(=O)N2CCC(C(=O)NCc3ccco3)CC2)cc1C	0	0	0	0	-	0	-	-	-	-	-	-
N#CCC(=O)Nc1ccc(C(=O)OCC(=O)NCCCc2ccccc2)cc1	0	0	0	0	-	0	-	-	-	-	-	-
Cc1n[nH]c(C)c1CCCCOc1ccccc1[N+](=O)[O-]	0	0	0	0	-	0	-	-	-	-	-	-
COC(=O)c1ccc(NC(=S)NC(=O)c2c(-c3ccccc3)noc2C)cc1	0	0	0	0	17	0	0	0.023	0	?	0.049	0
O=C(NC(=S)Nc1ccccc1[N+](=O)[O-])c1ccccc1	0	0	0	0	18	0	0	0.037	?	0.02	0.035	0.021
c1ccc(CSc2nnc(NC3=NCCCCC3)s2)cc1	0	0	0	0	-	0	0	0	0	0	0.034	0
Nc1nc2c(F)cccc2s1	0	0	0	0	0	0	-	-	-	-	-	-
O=C(COc1ccccc1)Nc1nnc(-c2ccc3c(c2)CCCC3)o1	0	0	0	0	8.8	0	?	0.061	0	0.024	0.041	0.012
O=C(Nc1cccc(C(F)(F)F)c1)Oc1ccc(Cl)c2cccnc12	0	0	0	0	14	0	0	0.022	0	0.014	0.021	0.016
O=C(NCCN1C(=O)C2C3C=CC(C3)C2C1=O)Nc1ccccc1O (stereo not given)	0	0	0	0	0	0	0	?	0	0	0	0
O=S1(=O)C=C(SCc2ccccc2)Nc2ccccc21	0	0	0	0	0	0	-	-	-	-	-	-
COC(=O)CNC(=S)NC(=O)c1ccc(C(C)(C)C)cc1	0	0	0	0	6.3	0	0	0.015	0	0.011	?	?
CSc1nsc(SCC(=O)Nc2ccccc2F)n1	0	0	0	0	-	0	-	-	-	-	-	-
Cc1cc2c(cc1C)-c1nnc(-c3ccc4ccccc4n3)n1C(C)(C)C2	0	-	0	0	-5	0	0	0	0	0	0	0
O=C(CSc1nc2ccccc2n1CCc1ccccc1)NC1CC1	0	0	0	0	0	0	-	-	-	-	-	-
S=c1nccc(-c2ccc3c(c2)CCO3)[nH]1	0	0	0	0	4.6	0	0	0.011	0	0.013	0.021	0.016
Cc1ccc(OCC(=O)NC(=S)Nc2ccc3c4c(cccc24)CC3)cc1	0	0	0	0	13	0	0	0.014	0	0.012	?	0
CCOC(=O)c1sc(NC(=S)NC(=O)c2ccccc2)nc1C	23	0	0	0	54	24	0	0.089	0.071	0.063	0.081	0.055
Cc1nc2ccccc2c2c(N)cccc12	-	0	-	-	-	-	-	-	-	-	-	-
CCOc1ccccc1NC(=O)C(c1ccccc1)N1CCN(CC(=O)N2CCCC2)CC1 (stereo not given)	-	0	-	-	-	-	-	-	-	-	-	-
COc1ccc2nc(SCC(=O)Nc3ccc4c(c3)OCCO4)[nH]c2c1	0	0	0	0	-2.47	0	0	0	0	0	0	0
O=C(C[C@@H]1C/C=C\C[C@H](Cc2ccc(F)cc2)C(=O)OCCNC1=O)N[C@H](CO)Cc1ccccc1	-	0	-	-	-	-	-	-	-	-	-	-
SMILES	KCNQ1 act	KCNK3 block	KCNK9 inh	KCNQ1 block	KCC2 mod	hERG protect	KCC2 secondary	KCC2 bumet counter	KCC2 sec2	HEK293 Tl flux	KCC2 retest ouab	HEK293 Tl flux2
CCCc1cc(=O)[nH]c(SCC(=O)c2ccc3c(c2)NC(=O)CO3)n1	0	0	0	0	11	0	0	0	0	0	0	0
CCOC(=O)c1cc(-c2ccco2)nc2c1c(C)nn2CCC#N	0	0	0	0	0	0	-	-	-	-	-	-
O=[N+]([O-])c1ccc2[nH]c(=S)sc2c1	-	0	-	-	-	-	-	-	-	-	-	-
CC(NC(=O)COC(=O)CC(c1ccccc1)c1ccccc1)c1ccccc1 (stereo not given)	0	0	0	0	-4.7	0	0	0	0	0.0053	0	?
Oc1ccc2ccc3[nH]cnc3c2c1	0	0	0	0	0	0	-	-	-	-	-	-
O=C(NC(=S)Nc1cc(Cl)ccc1O)c1cccc(Br)c1	0	0	0	0	6.52	0	0	0.0309	0	0.0137	0.0271	0.0177
CS(=O)(=O)c1ccc(Cl)c(NC(=O)CN2CCN(S(=O)(=O)/C=C/c3ccccc3)CC2)c1	-	0	-	-	-	-	-	-	-	-	-	-
C=CCn1c(C)cc(C(=O)CSc2nnc(NCc3ccccc3)s2)c1C	0	0	0	0	-2.7	0	0	0	0	?	?	0
Cc1nc(C(=O)NNC(=O)c2ccccc2)c(C(F)(F)F)o1	0	0	0	0	4.19	0	0	0.00654	?	0.00869	0	0
Cc1ccc(C)c(/C=C/C(=O)c2ccccc(=O)c2O)c1	27	0	0	0	40	18	0	0.067	0.061	0.062	0.062	0.051
COc1cc(OC)c(OC)cc1/C=N/NC(=O)c1cccc(S(=O)(=O)N2CCOCC2)c1	0	0	0	0	0	0	-	-	-	-	-	-
Oc1c(Br)cc(Br)cc1/C=N/NC(=S)N[C@H]1CC2C=CC1C2 (stereo not given in full)	0	0	0	0	4.76	0	0	0.014	0	0.0102	?	0
COc1cc2cc(CN(Cc3nnnn3Cc3ccco3)C3CCCCC3)c(=O)[nH]c2cc1OC	0	0	0	0	-	0	-	-	-	-	-	-
